Here are results for 31 molecules from ChEMBL document CHEMBL4043092, “Neuroprotective and Antineuroinflammatory Effects of Hydroxyl-Functionalized Stilbenes and 2-Arylbenzo[b]furans” (J Med Chem, 2017).

Assay [1] has as its system Cortical neurone. The experiment in a line: Neuroprotective activity against fibril amyloid beta (25 to 35)-induced cell death in Sprague-Dawley rat 5 day old neonatal primary cortical neurons assessed as cell death at maximum non toxic concentration pretreated for 2 hrs followed by 10 uM fibril amyloid beta (25 to 35) addition measured after 48 hrs by MTT assay (reference value: 39.20 +/- 0.88%). The assay is classed as functional. In outline:
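Rat cortical neurons from pups, papain-dissociated, cytosine arabinoside (5 μM, 1 day) to remove non-neuronal cells, used at DIV5. Vehicle 0.1% DMSO or compound pretreatment before fAβ25–35 (aged 1 week at 37 °C). Viability by MTT reduction: 0.5 mg/mL for 1 h, formazan dissolved in DMSO, OD600. Mean ± SD of three independent experiments.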
A general note: Formazan colour is commonly taken as a measure of viable cells.

The test system of assay [2] is Cortical neurone. The experiment in a line: Neuroprotective activity against glutamate-induced cell death in Sprague-Dawley rat 10 days old neonatal primary cortical neurons assessed as cell death at maximum non toxic concentration pretreated for 2 hrs followed by 30 uM glutamate addition measured after 24 hrs by MTT assay (reference value: 41.22 +/- 3.40%). The assay is classed as functional.

Assay [3] can be described thus: Anti-inflammatory activity in Sprague-Dawley rat primary mixed glial cells assessed as inhibition of LPS-induced NO production at 50 uM pretreated for 2 hrs followed by LPS addition measured after 48 hrs by Griess assay (reference value: 100%). Set-up: scale not given: the % may be the effect or the level left. The assay is classed as functional, Primary glial cell.

Assay [4] has as its system Cortical neurone. In words: Neuroprotective activity against fibril amyloid beta (25 to 35)-induced cell death in Sprague-Dawley rat 5 days old neonatal primary cortical neurons assessed as increase in cell viability pretreated for 2 hrs followed by 10 uM fibril amyloid beta (25 to 35) addition measured after 48 hrs by MTT assay. The assay is classed as functional, cell-based. In outline: (§1)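 Cortical neurons pretreated 2 h with vehicle (0.1% DMSO) or compound at maximum nontoxic concentration. Then exposed at DIV5 to fibrillar Aβ25–35 (10 μM, 48 h) or at DIV10 to glutamate (30 μM, 24 h). MTT 0.5 mg/mL for 1 h, formazan dissolved in DMSO, OD read at 600 nm. Mean ± SD of three independent experiments.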

The subject of assay [5] is Cortical neurone. The experiment in a line: Neuroprotective activity against glutamate-induced cell death in Sprague-Dawley rat 10 days old neonatal primary cortical neurons assessed as increase in cell viability pretreated for 2 hrs followed by 30 uM glutamate addition measured after 24 hrs by MTT assay. The assay is classed as functional, cell-based. In outline: as §1

A short description of assay [6]: Anti-inflammatory activity in Sprague-Dawley rat primary mixed glial cells assessed as inhibition of LPS-induced NO production pretreated for 2 hrs followed by LPS addition measured after 48 hrs by Griess assay. It is filed as functional, cell-based. The following applies: Glial cell. In outline:
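Mixed cortical glia kept 3 days in DMEM/F12 with 10% FBS, medium changed, 4 more days, then 9 days in Neurobasal/B27 (16 days total). Cultures activated 2 days after medium refresh with 100 ng/mL LPS for 48 h, with compound at maximum nontoxic concentration. Medium nitrite read by Griess reagent at 540 nm against NaNO2 standard. Mean ± SD, three independent experiments.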

Assay [7] in a line: Antioxidant activity assessed as ABTS radical cation scavenging activity by measuring trolox equivalents by spectrophotometric analysis. The assay is classed as functional.

For `COc1cc(/C=C/c2ccccc2O)c(Br)c(OC)c1OC`, the results for the Activity (in the assay with Cortical neurone [1]; in the assay on Cortical neurone [2]; in assay [3]) were 37.67%, 47.1% and 105.48%, respectively.

With `CCOC(=O)/C=C/c1ccc(OC)c(O)c1/C=C/c1cc(OC)c(OC)c(OC)c1`, the Activity worked out at 42.53% in the assay on Cortical neurone [1], 43.06% in the assay with Cortical neurone [2] and 114.19% in assay [3].

As for `CCOC(=O)/C=C/c1cc(OC)c(OC)cc1/C=C/c1cc(OC)c(OC)c(OC)c1`, the values for the Activity (in the assay on Cortical neurone [1]; in the assay on Cortical neurone [2]; in assay [3]) were 41.59%, 39.47% and 123.48%, respectively.

Take `CCOC(=O)/C=C/c1cc2c(cc1/C=C/c1cc(OC)c(OC)c(OC)c1)OCO2`: the Activity in the assay with Cortical neurone [1] came out at 41.76%; in the assay on Cortical neurone [2], 43.95%; in assay [3], 127.76%.

Take `COc1ccc(/C=C/c2cc(Br)cc(OC)c2O)cc1OC`: the Activity in the assay with Cortical neurone [1] amounted to 41.5%; with Cortical neurone [2] it was 42.09%; in assay [3] it was 88.34%.

As for `CCOC(=O)/C=C/c1cc(OC)c(OC)cc1/C=C/c1cccc(OC)c1O`, the Activity stood at 41.24% with Cortical neurone [1], 42.73% with Cortical neurone [2] and 89.35% in assay [3].

With `CCOC(=O)/C=C/c1cc2c(cc1/C=C/c1ccc(OC)cc1)OCO2`, the Activity in the assay with Cortical neurone [1] worked out at 41.62%; in the assay on Cortical neurone [2], 37.28%; in assay [3], 74.88%.

`CCOC(=O)/C=C/c1cc(OC)c(OC)cc1/C=C/c1ccccc1O`: the Activity is recorded as 36.56% in the assay with Cortical neurone [1], 43.3% in the assay with Cortical neurone [2] and 73.27% in assay [3].

Turning to `COc1ccc(Br)c2cc(-c3ccc4c(c3)OCO4)oc12`, the Activity in the assay on Cortical neurone [1] is 43.98%; in the assay with Cortical neurone [2], 46.84%; in assay [3] it was 202.71%.

Turning to `COc1cc(Br)cc(/C=C/c2ccc3c(c2)OCO3)c1O`, the results for the Activity (with Cortical neurone [1]; in the assay on Cortical neurone [2]; in assay [3]) were 45.74%, 45.69% and 48.79%, respectively. Also, the EC50 was above 10 µM in the assay on Cortical neurone [4], above 20 µM with Cortical neurone [5] and 84.8 µM in assay [6].

Turning to `COc1cc(Br)c(/C=C/c2cccc(OC)c2O)cc1OC`, the Activity was 39.67% in the assay on Cortical neurone [1], 42.89% with Cortical neurone [2] and 102.71% in assay [3].

Regarding `O=C(O)/C=C/c1ccc(O)c2c1C=Cc1cc(O)c(O)cc1O2` [TOURNEFOLIC ACID B], the Activity was determined as 24.66% in the assay with Cortical neurone [1], 42.43% in the assay on Cortical neurone [2], 98.77% in assay [3] and 1.27 mMequiv in assay [7]. In addition, the EC50 in the assay with Cortical neurone [4] is 35.7 µM.

Take `Oc1ccc(-c2cc3cc(Br)cc(O)c3o2)cc1`: the figures for the Activity (in the assay on Cortical neurone [1]; in the assay on Cortical neurone [2]; in assay [3]) were 30.1%, 33.02% and 101.84%, respectively.

As to `CCOC(=O)/C=C/c1c(/C=C/c2ccc(OC)cc2)cc(OC)c(OC)c1OC`, the Activity came to 36.93% in the assay with Cortical neurone [1], 41.07% in the assay on Cortical neurone [2] and 59.11% in assay [3].

Consider `CCOC(=O)/C=C/c1cc(/C=C/c2ccc3c(c2)OCO3)c(O)c(OC)c1`, for which the Activity in the assay with Cortical neurone [1] is given as 39.08%; in the assay on Cortical neurone [2] it was 41.26%; in assay [3], 139.87%.

With `CCOC(=O)/C=C/c1ccc(OC)c(O)c1/C=C/c1ccc2c(c1)OCO2`, the Activity with Cortical neurone [1] is 38.17%; in the assay with Cortical neurone [2], 49.21%; in assay [3] it was 70.98%. Moreover, the EC50 in the assay with Cortical neurone [4] is above 50 µM; in the assay on Cortical neurone [5] it was above 50 µM; in assay [6], 67 µM.

Consider `COc1cccc(/C=C/c2ccc3c(c2)OCO3)c1OC`, for which the values for the Activity (with Cortical neurone [1]; in the assay on Cortical neurone [2]; in assay [3]) were 38.18%, 44.02% and 95.92%, respectively.

Consider `CCOC(=O)/C=C/c1ccc(OC)c(O)c1/C=C/c1ccc(OC)c(OC)c1`, for which the Activity with Cortical neurone [1] is given as 38.07%; in the assay on Cortical neurone [2] it was 44.3%; in assay [3] it was 106.26%.

With `COc1cc(Br)c(/C=C/c2cc(Br)cc(OC)c2O)cc1OC`, the Activity in the assay on Cortical neurone [1] is on record as 38.78%; in the assay on Cortical neurone [2], 41.17%; in assay [3], 94.57%.

`COc1ccc(/C=C/c2ccc3c(c2)OCO3)cc1O`: the Activity in the assay with Cortical neurone [1] was 43.51%; with Cortical neurone [2], 30.94%; in assay [3], 81.35%.

Take `CCOC(=O)/C=C/c1cc(O)c(O)cc1-c1cc2cccc(O)c2o1`: the Activity with Cortical neurone [1] amounted to 31.58%; in the assay with Cortical neurone [2] it was 43.5%; in assay [3], 38.13%; in assay [7], 0.2 mMequiv. For the same molecule, the EC50 in the assay with Cortical neurone [4] is above 50 µM; in the assay with Cortical neurone [5], above 50 µM; in assay [6], 82.5 µM.

For the molecule `CCOC(=O)/C=C/c1cccc(/C=C/c2cc(O)c(O)c(O)c2)c1`, the Activity with Cortical neurone [1] is 41.19%; in the assay with Cortical neurone [2], 42.05%; in assay [3], 26.02%. Further, the EC50 in the assay on Cortical neurone [4] was above 50 µM; in the assay with Cortical neurone [5] it was above 50 µM; in assay [6] it was 48.9 µM.

Turning to `COc1cccc(/C=C/c2ccc3c(c2)OCO3)c1O`, the Activity in the assay on Cortical neurone [1] worked out at 46.98%; in the assay on Cortical neurone [2], 38.42%; in assay [3], 101%.

As for `COc1ccc(/C=C/c2cc(C=O)cc(OC)c2O)cc1OC`, the Activity in the assay with Cortical neurone [1] was determined as 48.16%; in the assay on Cortical neurone [2] it was 37.02%; in assay [3] it was 27.99%. The EC50 was above 50 µM in the assay on Cortical neurone [4], above 50 µM in the assay on Cortical neurone [5] and 43 µM in assay [6].

For `CCOC(=O)/C=C/c1ccc(/C=C/c2cc(OC)c(OC)c(OC)c2)cc1`, the Activity in the assay with Cortical neurone [1] is recorded as 44.43%; in the assay with Cortical neurone [2] it was 44.56%; in assay [3], 91.44%.

Regarding `CCOC(=O)/C=C/c1cc2c(cc1/C=C/c1cccc(OC)c1O)OCO2`, the Activity was 41.57% with Cortical neurone [1], 41.64% in the assay with Cortical neurone [2] and 75.33% in assay [3].

On to `CCOC(=O)/C=C/c1cccc(/C=C/c2cc(OC)c(OC)c(OC)c2)c1`, for which the Activity in the assay with Cortical neurone [1] was found to be 35.98%; in the assay with Cortical neurone [2] it was 43.29%; in assay [3] it was 75.6%.

As for `COc1cc(/C=C/c2ccc3c(c2)OCO3)cc(OC)c1OC`, the Activity in the assay with Cortical neurone [1] stood at 45.46%; in the assay with Cortical neurone [2] it was 36.43%; in assay [3], 83.73%.

As for `Oc1cc(-c2cc3cc(Br)cc(O)c3o2)cc(O)c1O`, the Activity in the assay with Cortical neurone [1] was 45.8%; in the assay with Cortical neurone [2] it was 43.67%; in assay [3], 106.67%.

With `COC(=O)/C=C/c1ccc(O)c2c1C=Cc1cc(O)c(O)cc1O2`, the Activity in the assay with Cortical neurone [1] was 40.12%; in the assay on Cortical neurone [2] it was 20.38%; in assay [3] it was 99.63%; in assay [7], 1.48 mMequiv. Also, in the assay on Cortical neurone [5], the EC50 was above 50 µM.

Take `Oc1cc(-c2cc3ccccc3o2)c(Br)c(O)c1O`: the Activity in the assay with Cortical neurone [1] is 42.34%; in the assay with Cortical neurone [2] it was 41.89%; in assay [3], 24.92%; in assay [7], 0.97 mMequiv. Also, the values for the EC50 (in the assay with Cortical neurone [4]; in the assay with Cortical neurone [5]; in assay [6]) were above 20 µM, above 20 µM and 39.2 µM, respectively.

What is called EC50 is the concentration at which the effect is half-maximal.
